# Activity calls are given as the source filed them. The calls are words filed in the database; no cut-off is given here.
# Legend:
# [1] = system: 4T1; test: Induction of cell cycle arrest in mouse 4T1 cells assessed as accumulation at G2/M phase at 0.4 mM incubated for 24 hrs by PI staining based flow cytometric analysis (reference value: 19.82%); type: functional
# [2] = system: 4T1; test: Inhibition of metastasis in mouse 4T1 cells assessed as disruption in F-actin arrangement at 0.2 mM incubated for 24 hrs by Hoechst 33342 staining based confocal laser scanning microscopic method; type: functional, cell-based
# Outline: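 After 24 h at 0.2 mM, 4T1 cells were stained for F-actin with Alexa Fluor 488 phalloidin and for nuclei with Hoechst 33342, then imaged by fluorescence for cytoskeletal arrangement and cell morphology.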
# [3] = system: 4T1; test: Inhibition of cell migration in mouse 4T1 cells assessed as wound closure rate at 0.2 mM measured up to 36 hrs by inverted optical microscopic method based wound healing assay (reference value: 82%); type: functional; design: scale not given: the % may be the effect or the level left
# [4] = system: 4T1; test: Antitumour activity against mouse 4T1 cells xenografted in BALB/c mouse assessed as increase in number of TUNEL positive cells at 10 mg/kg administered intratumorally and measured after 24 days by H and E staining based inverted optical microscopic method; type: functional, organism-based
# Outline: (§1)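 BALB/c mice bearing subcutaneous 4T1 tumours received 6 doses at 10 mg/kg body weight, matched for YSL monomer molar amount, with saline as control. Tumour sections were stained for H&E, CD31, Ki-67 and TUNEL. n = 5.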
# [5] = system: 4T1; test: Antitumour activity against mouse 4T1 cells xenografted in BALB/c mouse assessed as reduction in number of lung tumor metastatic nodules at 10 mg/kg administered intratumorally and measured after 24 days by H and E staining based inverted optical microscopic method; type: functional, organism-based
# Outline: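 After 6 doses of 10 mg/kg to 4T1 tumour-bearing BALB/c mice (saline control), lungs were photographed whole and examined histopathologically for the number and size of metastatic nodules.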
# [6] = system: 4T1; test: Inhibition of metastasis in mouse 4T1 cells assessed as cell shrinkage at 0.2 mM incubated for 24 hrs by Hoechst 33342 staining based confocal laser scanning microscopic method; type: functional
# Outline: (§2)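 After 24 h treatment, 4T1 cells were stained with Alexa Fluor 488 phalloidin for F-actin and Hoechst 33342 for nuclei, then imaged by fluorescence microscopy to assess cytoskeleton and cell morphology.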
# [7] = system: 4T1; test: Antitumour activity against mouse 4T1 cells xenografted in BALB/c mouse assessed as inhibition in tumor growth at 10 mg/kg administered intratumorally and measured every 3 days for 24 days; type: functional, organism-based
# Outline: (§3)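 BALB/c mice bearing subcutaneous 4T1 tumours received 6 doses of 10 mg/kg, with equal YSL-monomer molar amounts across compounds and saline as control. Tumour volume growth curves and body weights were tracked. Mean ± SD, n = 5.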
# [8] = system: 4T1; test: Induction of apoptosis in mouse 4T1 cells assessed as viable cells at 0.4 mM incubated for 24 hrs by Annexin V-FITC/PI based FACS analysis (reference value: 92.2%); type: functional; settings: 4T1, 24 h, read-out: Activity
# [9] = system: 4T1; test: Induction of apoptosis in mouse 4T1 cells at 0.4 mM incubated for 24 hrs by PI staining based inverted microscopic method; type: functional, cell-based
# Outline: (§4)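 Live–dead staining of 4T1 cells after 24 h exposure to 0.4 mM, read by PI staining. A 0.8 mM level was also examined.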
# [10] = system: 4T1; test: Antitumour activity against mouse 4T1 cells xenografted in BALB/c mouse assessed as reduction in number of Ki67 positive tumor cells at 10 mg/kg administered intratumorally and measured after 24 days by H and E staining based inverted optical microscopic method; type: functional, organism-based; outline: as §1
# [11] = system: 4T1; test: Induction of cell cycle arrest in mouse 4T1 cells assessed as accumulation at G0/G1 phase at 0.4 mM incubated for 24 hrs by PI staining based flow cytometric analysis (reference value: 37.78%); type: functional
# [12] = target: Matrix metalloproteinase-9 (Mus musculus) (UniProt P41245); test: Residual MMP9 activity in mouse 4T1 cells at 0.2 mM incubated for 24 hrs by coomassie brilliant blue staining based gelatin zymography assay relative to control
# Sequence of Matrix metalloproteinase-9 (Mus musculus) (P41245 whole entry): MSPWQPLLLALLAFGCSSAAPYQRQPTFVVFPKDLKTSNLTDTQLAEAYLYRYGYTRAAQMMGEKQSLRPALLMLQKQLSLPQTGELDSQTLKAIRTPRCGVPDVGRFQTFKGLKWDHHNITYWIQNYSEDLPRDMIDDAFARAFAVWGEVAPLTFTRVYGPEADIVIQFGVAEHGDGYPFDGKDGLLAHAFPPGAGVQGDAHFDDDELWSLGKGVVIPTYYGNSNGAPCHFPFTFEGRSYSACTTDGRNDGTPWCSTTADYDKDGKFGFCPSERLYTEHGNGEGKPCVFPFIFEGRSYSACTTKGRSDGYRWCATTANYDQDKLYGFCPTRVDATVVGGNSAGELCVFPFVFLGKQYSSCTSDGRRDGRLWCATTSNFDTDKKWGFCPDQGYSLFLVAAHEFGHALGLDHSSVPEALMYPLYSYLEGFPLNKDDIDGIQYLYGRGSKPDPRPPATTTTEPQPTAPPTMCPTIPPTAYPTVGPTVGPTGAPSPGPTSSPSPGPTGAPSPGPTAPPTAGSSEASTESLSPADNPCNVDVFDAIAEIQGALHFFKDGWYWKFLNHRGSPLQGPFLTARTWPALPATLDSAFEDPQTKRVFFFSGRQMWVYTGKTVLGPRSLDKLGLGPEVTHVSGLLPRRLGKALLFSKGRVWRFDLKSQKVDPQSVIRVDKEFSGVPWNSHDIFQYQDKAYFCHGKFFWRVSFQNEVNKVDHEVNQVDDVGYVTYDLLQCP
# [13] = Toxicity in BALB/c mouse xenografted with mouse 4T1 cells assessed as change in serum creatinine level at 10 mg/kg administered intratumorally and measured after 24 days; type: organism-based; settings: in vivo, other, 576 h
# [14] = Toxicity in BALB/c mouse xenografted with mouse 4T1 cells assessed as induction of morphological lesions in kidney at 10 mg/kg administered intratumorally and measured after 24 days by H and E staining based inverted optical microscopic method; type: organism-based; settings: in vivo, other, 576 h
# [15] = system: 4T1; test: Potency index, ratio of test compound effect to YSL effect for inhibition of cell migration in mouse 4T1 cells; type: functional
# [16] = system: 4T1; test: Inhibition of cell migration in mouse 4T1 cells assessed as migration frequency at 0.2 mM incubated for 24 hrs by crystal violet staining based transwell assay relative to control; type: functional; design: scale not given: the % may be the effect or the level left
# Outline: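 4T1 cells, Transwell migration with 24 h exposure to 0.2 mM. Migration rate comes from counting cells on the bottom of the porous membrane. Mean ± SD, n = 3.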
# [17] = Toxicity in BALB/c mouse xenografted with mouse 4T1 cells assessed as change in blood urea nitrogen level at 10 mg/kg administered intratumorally and measured after 24 days; type: organism-based; settings: in vivo, other, 576 h
# [18] = system: 4T1; test: Antiproliferative activity against mouse 4T1 cells assessed as cell death at 0.2 mM incubated for 24 hrs by MTT assay relative to control; type: functional
# Outline: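 Mouse 4T1 breast cancer cells exposed for 24 h (doses include 0.1 and 0.2 mM), then read by MTT for viability or cell death. Mean ± SD, n = 6.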
# [19] = system: 4T1; test: Antitumour activity against mouse 4T1 cells xenografted in BALB/c mouse assessed as […] at 10 mg/kg administered intratumorally and measured after 24 days by H and E staining based inverted optical microscopic method; type: functional, organism-based; outline: as §1
# [20] = system: 4T1; test: Antiproliferative activity against mouse 4T1 cells at 0.1 mM incubated for 24 hrs by MTT assay; type: functional, cell-based
# [21] = Toxicity in BALB/c mouse xenografted with mouse 4T1 cells assessed as induction of morphological lesions in liver at 10 mg/kg administered intratumorally and measured after 24 days by H and E staining based inverted optical microscopic method; type: organism-based; settings: in vivo, other, 576 h
# [22] = system: Erythrocyte; test: Hemolytic activity in BALB/c mouse RBC at 3.2 mM incubated for 2 hrs by UV-Vis spectrophotometric analysis; type: ADME, cell-based; settings: 3200 µM
# Outline: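 Hemolysis assay on red blood cells with dendrimers up to 3.2 mM. Result is expressed as hemolysis rate, with under 5% taken as acceptable.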
# [23] = system: 4T1; test: Induction of cell death in mouse 4T1 cells incubated for 24 hrs by PI staining based inverted microscopic method; type: functional; outline: as §4
# [24] = system: 4T1; test: Antitumour activity against mouse 4T1 cells xenografted in BALB/c mouse assessed as increase in cytotoxic tumor cell death at 10 mg/kg administered intratumorally and measured after 24 days by H and E staining based inverted optical microscopic method; type: functional, organism-based; outline: as §1
# [25] = Toxicity in BALB/c mouse xenografted with mouse 4T1 cells assessed as change in body weight at 10 mg/kg administered intratumorally and measured after 24 days; type: organism-based; settings: in vivo, other, 576 h; outline: as §3
# [26] = system: 4T1; test: Inhibition of metastasis in mouse 4T1 cells assessed as shortening in actin filaments at 0.2 mM incubated for 24 hrs by Hoechst 33342 staining based confocal laser scanning microscopic method; type: functional, cell-based; outline: as §2
# [27] = system: 4T1; test: Induction of apoptosis in mouse 4T1 cells assessed as necrotic cells at 0.4 mM incubated for 24 hrs by Annexin V-FITC/PI based FACS analysis (reference value: 0.47%); type: functional
# [28] = Toxicity in BALB/c mouse xenografted with mouse 4T1 cells assessed as induction of morphological lesions in spleen at 10 mg/kg administered intratumorally and measured after 24 days by H and E staining based inverted optical microscopic method; type: organism-based; settings: in vivo, other, 576 h
smiles,measurement,setting,value
COC(=O)[C@H](CCCCNC(=O)[C@H](CCCCNC(=O)[C@H](CCCCNC(=O)[C@H](CC(C)C)NC(=O)[C@H](CO)NC(=O)[C@@H](N)Cc1ccc(O)cc1)NC(=O)[C@H](CC(C)C)NC(=O)[C@H](CO)NC(=O)[C@@H](N)Cc1ccc(O)cc1)NC(=O)[C@H](CCCCNC(=O)[C@H](CC(C)C)NC(=O)[C@H](CO)NC(=O)[C@@H](N)Cc1ccc(O)cc1)NC(=O)[C@H](CC(C)C)NC(=O)[C@H](CO)NC(=O)[C@@H](N)Cc1ccc(O)cc1)NC(=O)[C@H](CCCCNC(=O)[C@H](CCCCNC(=O)[C@H](CC(C)C)NC(=O)[C@H](CO)NC(=O)[C@@H](N)Cc1ccc(O)cc1)NC(=O)[C@H](CC(C)C)NC(=O)[C@H](CO)NC(=O)[C@@H](N)Cc1ccc(O)cc1)NC(=O)[C@H](CCCCNC(=O)[C@H](CC(C)C)NC(=O)[C@H](CO)NC(=O)[C@@H](N)Cc1ccc(O)cc1)NC(=O)[C@H](CC(C)C)NC(=O)[C@H](CO)NC(=O)[C@@H](N)Cc1ccc(O)cc1,Activity,[1],7.08%
same,F-actin disruption (qualitative),[2],Active
same,Activity,[3],30%
same,Activity,[4],Active
same,Activity,[5],Active
same,inhibition,[6],Active
same,Activity,[7],Active
same,viability at 400 µM,[8],37.5%
same,Activity,[9],Active
same,Activity,[10],Active
same,Activity,[11],44.44%
same,residual activity,[12],34%
same,Activity,[13],Non-Toxic
same,Activity,[14],Non-Toxic
same,Ratio,[15],4.5
same,Activity,[16],10%
same,Activity,[17],Non-Toxic
same,Activity,[18],20%
same,Activity,[19],Active
same,Activity,[20],inactive
same,Activity,[21],Non-Toxic
same,Activity,[22],Non-Toxic
same,Activity,[23],Dose-dependent effect
same,Activity,[24],Active
same,Activity,[25],Non-Toxic
same,inhibition,[26],Active
same,Activity,[27],2.41%
same,Activity,[28],Non-Toxic

# Source: ChEMBL document CHEMBL4406918, “Inhibitory Effects of Multivalent Polypeptides on the Proliferation and Metastasis of Breast Cancer Cells” (ACS Med Chem Lett, 2019)
